≈ marks a conversion by molar mass, not a printed value.
Legend:
[1] = WHO-TDR: Cytotoxicity; format: toxicity, cell-based; conditions: human, MRC5 cells
Plasmodium falciparum K1 = assay: WHO-TDR: Malaria; format: functional, organism-based, Homo sapiens; conditions: Erythrocyte
Method in brief: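 Following previously published standard procedures, with a reference drug serving as positive control, compounds were tested on the Plasmodium falciparum K1 strain inside human red blood cells. The 10,000-compound diverse set came from Life Chemicals after filtering for drug-likeness and reactive groups. Potency against the parasite appears as IC50.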

Trypanosoma cruzi = assay: WHO-TDR: Chagas disease; format: functional, organism-based, Homo sapiens; conditions: MRC5
Method in brief: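 Following previously published standard procedures, with a reference drug as positive control, a whole-organism assay was run on Trypanosoma cruzi Tulahuen CL2 beta-galactosidase strain amastigotes inside MRC-5SV2 human lung fibroblast host cells. The 10,000 compounds tested formed a diverse Life Chemicals library filtered for drug-likeness and reactive groups. Results are expressed as IC50 for antiparasitic potency.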

[2] = tested on: Trypanosoma brucei brucei; assay: WHO-TDR: Human African Trypanosomiasis (HAT); format: functional, organism-based; conditions: Squib-427
Method in brief: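 Bloodstream forms of the Trypanosoma brucei Squib 427 strain were tested in a whole-organism screen with a diverse library from Life Chemicals of 10,000 compounds. Before screening, the library was filtered for drug-likeness and for reactive groups. The assay used previously published standard procedures and included reference drugs as positive controls. Potency against the parasite is expressed as IC50.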

Leishmania infantum = assay: WHO-TDR: Leishmaniasis; format: functional, organism-based, Mus musculus; conditions: Macrophage
Method in brief: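 Following previously published standard procedures, a whole-organism screen was run on Leishmania infantum MHOM/MA(BE)/67 amastigotes within murine peritoneal macrophages, with a reference drug as positive control. The 10,000 compounds tested formed a diverse Life Chemicals library filtered for drug-likeness and reactive groups. Potency against the parasite is reported as IC50.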

Schistosoma mansoni = assay: WHO-TDR: Schistosomiasis; format: functional; design: concentration or dose not given beside the values
Method in brief: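 Percent inhibition and IC50 describe activity against whole Schistosoma mansoni worms of the Puerto Rican strain, tested as larvae and/or adults. The compounds screened were a diverse set of 10,000 from Life Chemicals, filtered for drug-likeness and reactive groups. Testing followed previously published standard procedures, with a reference drug as positive control.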

Onchocerca ochengi = assay: WHO-TDR: Onchocerciasis; format: functional; design: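 at 12.5 µM on microfilariae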
Method in brief: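 Percent inhibition and IC50 describe activity against microfilariae of Onchocerca ochengi or Onchocerca lienalis, used as animal-pathogen substitutes for the human parasite. The compounds tested made up a 10,000-member diverse library from Life Chemicals.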

Brugia malayi = assay: WHO-TDR: Lymphatic Filariasis; format: functional; design: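 tested at 10 µM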
Method in brief: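 The screening set was a 10,000-compound diverse library from Life Chemicals, filtered for drug-likeness and for reactive groups. It was run against Brugia malayi microfilariae as whole organisms, using previously published standard procedures. Reference drugs acted as positive controls, and activity is reported both as percent inhibition and as IC50.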

Row | SMILES | IC50 (Plasmodium falciparum K1) [µg/mL] | IC50 [2] [µg/mL] | IC50 (Leishmania infantum) [µg/mL] | IC50 [1] [µg/mL] | IC50 (Trypanosoma cruzi) [µg/mL] | % Inhibition (Schistosoma mansoni) [%] | % Inhibition (Onchocerca ochengi) [%] | % Inhibition (Brugia malayi) [%]
1 | Cc1ccc(-c2nc(CSc3nc(O)cc(C(F)(F)F)n3)c(C)o2)cc1 | 11.4 (≈ 30 µM) | > 11.4 | > 11.4 | > 11.4 | > 11.4 | 0 | 100 | 20
2 | Cc1noc(C)c1CCc1nc(-c2ccc(Cl)cc2)no1 | 4.72 (≈ 15.5 µM) | > 9.11 | > 9.11 | 3.27 (≈ 10.8 µM) | 2.88 (≈ 9.49 µM) | 0 | 100 | 0
3 | CC1CCc2[nH]nc(-c3nc(-c4ccc(Cl)cc4)no3)c2C1 (stereo not drawn) | > 9.44 | > 9.44 | > 9.44 | > 9.44 | 5.55 (≈ 17.6 µM) | 0 | 100 | 0
4 | Cc1n[nH]c(C)c1CCc1nc(-c2ccc(Cl)cc2)no1 | 1.14 (≈ 3.78 µM) | 2.13 (≈ 7.03 µM) | > 9.08 | > 9.08 | 1.8 (≈ 5.96 µM) | 0 | 100 | 0
5 | CC(CC(=O)N1CCC(Cc2ccccc2)CC1)CC1=Nc2ccccc2S(=O)(=O)N1 (stereo not drawn) | > 13.2 | > 13.2 | > 13.2 | > 13.2 | 6.58 (≈ 15 µM) | 0 | 100 | 0
6 | Cc1ccc(-c2cc(CC(=O)Nc3cccc(C)n3)no2)cc1 | > 9.22 | > 9.22 | > 9.22 | > 9.22 | > 9.22 | 0 | 100 | 0
7 | COc1cccc(-c2cc(CC(=O)NCCC(C)C)no2)c1 | > 9.07 | > 9.07 | > 9.07 | > 9.07 | > 9.07 | 0 | 100 | 0
8 | COc1cccc(-c2cc(CC(=O)Nc3nc(C)cs3)no2)c1 | 4.59 (≈ 13.9 µM) | > 9.88 | > 9.88 | > 9.88 | > 9.88 | 0 | 100 | 0
9 | Cc1cc(C(=O)Nc2nc(-c3cccnc3)cs2)on1 | > 8.59 | > 8.59 | 0.278 (≈ 0.971 µM) | > 8.59 | 4.16 (≈ 14.5 µM) | 25 | 0 | 20
10 | Cc1cc(C(=O)Nc2nnc(-c3ccco3)o2)on1 | > 7.81 | > 7.81 | > 7.81 | > 7.81 | > 7.81 | 25 | 100 | 20
11 | Cc1ccccc1OCC(=O)NCCS(=O)(=O)N1CCN(Cc2ccccc2)CC1 | > 14 | > 14 | > 14 | > 14 | > 14 | 83.3 | 100 | 20
12 | O=C(Cc1ccc(Cl)cc1)NCCS(=O)(=O)N1CCN(Cc2ccccc2)CC1 | > 14.2 | > 14.2 | > 14.2 | > 14.2 | > 14.2 | 0 | 100 | 20
13 | O=C(Cc1csc(NC(=O)c2ccc(=O)[nH]c2)n1)NCc1cccs1 | > 11.2 | > 11.2 | > 11.2 | > 11.2 | > 11.2 | 100 | 0 | 20
14 | O=C(CCn1cnc2c(cnn2-c2ccccc2)c1=O)Nc1nccs1 | > 11 | > 11 | 3.56 (≈ 9.71 µM) | > 11 | > 11 | 100 | 0 | 20
15 | O=S(=O)(CCCOc1ccc2c(c1)OCO2)NC1CCN(Cc2ccccc2)CC1 | > 13 | 8.57 (≈ 19.8 µM) | > 13 | > 13 | 13 (≈ 30 µM) | 16.7 | 100 | 0

Now from value to compound, other results behind:

Row | IC50 (Plasmodium falciparum K1) [µg/mL] | IC50 [2] [µg/mL] | IC50 (Leishmania infantum) [µg/mL] | SMILES | IC50 [1] [µg/mL] | IC50 (Trypanosoma cruzi) [µg/mL] | % Inhibition (Schistosoma mansoni) [%] | % Inhibition (Onchocerca ochengi) [%] | % Inhibition (Brugia malayi) [%]
16 | > 13.5 | > 13.5 | > 13.5 | COc1cccc(C2C(S(=O)(=O)c3ccc(C)cc3)=C(O)C(=O)N2c2ccc(C)cc2)c1 (stereo not drawn) | > 13.5 | > 13.5 | 0 | 100 | 20
17 | > 11.3 | > 11.3 | 0.365 (≈ 1.07 µM) | COc1ccc(OC)c(Nc2c(C#N)cnc3ccc(Cl)cc23)c1 | 1.08 (≈ 3.18 µM) | 3.08 (≈ 9.07 µM) | 0 | 0 | 20
18 | 7.26 (≈ 16.9 µM) | 4.08 (≈ 9.49 µM) | > 12.9 | O=c1c2nccnc2n(Cc2cccc(C(F)(F)F)c2)c(=O)n1Cc1ccc(F)cc1 | 10 (≈ 23.2 µM) | 1.19 (≈ 2.76 µM) | 25 | 100 | 0
19 | > 10.8 | > 10.8 | 3.48 (≈ 9.71 µM) | COc1cccc(-c2cc(CC(=O)NCc3c(F)cccc3F)no2)c1 | > 10.8 | > 10.8 | 0 | 100 | 0
20 | > 9.76 | > 9.76 | 3.16 (≈ 9.71 µM) | Cc1cc(C(=O)Nc2nc(-c3cc4ccccc4o3)cs2)on1 | > 9.76 | > 9.76 | 0 | 100 | 20
21 | 3.65 (≈ 8.28 µM) | 0.428 (≈ 0.971 µM) | 4.28 (≈ 9.71 µM) | COc1nn(C)cc1-c1nnc(SCC(=O)N2CCC(Cc3ccccc3)CC2)n1C | 5.88 (≈ 13.3 µM) | 3.01 (≈ 6.84 µM) | 0 | 100 | 0
22 | > 13.5 | > 13.5 | > 13.5 | O=C(Nc1ccc(OC(F)(F)F)cc1)c1csc(NS(=O)(=O)c2cccs2)n1 | > 13.5 | > 13.5 | 0 | 100 | 20
23 | > 12.7 | > 12.7 | > 12.7 | O=C(NCCc1ccc(Cl)cc1)c1csc(NS(=O)(=O)c2ccccc2)n1 | > 12.7 | > 12.7 | 0 | 100 | 20
24 | > 11.8 | > 11.8 | > 11.8 | CC1Cc2ccccc2N1C(=O)Cc1csc(NC(=O)c2ccc[nH]c2=O)n1 (stereo not drawn) | > 11.8 | > 11.8 | 100 | 50 | 20
25 | > 11.7 | > 11.7 | 0.378 (≈ 0.972 µM) | O=C(Cc1csc(NC(=O)c2ccc[nH]c2=O)n1)Nc1ccc(Cl)cc1 | > 11.7 | > 11.7 | 0 | 0 | 20
26 | > 12.4 | > 12.4 | > 12.4 | O=C(Cc1csc(NC(=O)c2ccc[nH]c2=O)n1)Nc1ccc2c(c1)OCCO2 | > 12.4 | > 12.4 | 100 | 0 | 20
27 | > 11.1 | > 11.1 | > 11.1 | O=C(Cc1csc(NC(=O)c2ccc[nH]c2=O)n1)NCc1ccncc1 | > 11.1 | > 11.1 | 100 | 0 | 20
28 | > 11.6 | > 11.6 | > 11.6 | CC(C)(C)n1ncc2c(=O)n(CCC(=O)NCc3ccccc3Cl)cnc21 | > 11.6 | > 11.6 | 100 | 0 | 20
29 | > 11.5 | > 11.5 | > 11.5 | CC(C)(C)n1ncc2c(=O)n(CCC(=O)Nc3ccc4c(c3)OCO4)cnc21 | > 11.5 | > 11.5 | 100 | 0 | 20
30 | > 11.4 | > 11.4 | > 11.4 | CC1(C)Cc2cccc(OCCCS(=O)(=O)NCc3cccs3)c2O1 | > 11.4 | > 11.4 | 0 | 100 | 20
31 | > 10.7 | > 10.7 | > 10.7 | CC1CC(C)CN(S(=O)(=O)CCCOc2ccc3c(c2)OCO3)C1 (stereo not drawn) | 4.25 (≈ 11.9 µM) | > 10.7 | 100 | 0 | 20

From ChEMBL document CHEMBL2093137, “WHO-TDR NTD Screening”
